The text below walks through data of ChEMBL document CHEMBL1143245, “Large neutral amino acid transporter enables brain drug delivery via prodrugs” (J Med Chem, 2008).

Data set [1] addresses Large neutral amino acids transporter small subunit 1 (Rattus norvegicus) (UniProt Q63016). Nature of the data set: Binding affinity at LAT1 in rat brain assessed Inhibition of [14C]L-leucine PA uptake at 70 uM. In kind it is tissue-based. The gist of the method:
(§1)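 In situ rat brain perfusion with pH 7.4 bicarbonate-buffered saline (37 °C, 95% O2/5% CO2). [14C]L-leucine 0.2 µCi/mL perfused 30 s alone (100% PA product) or co-perfused with 70 µM prodrug. PA product derived from brain radioactivity measured by liquid scintillation counting; [14C]sucrose (0.2 µCi/mL) used as vascular marker. Inhibition relative to control PA; n=3–5.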

Data set [2] shares this target. As to the kind of experiment: Inhibition of [14C]L-leucine uptake at LAT1 in rat brain at 70 uM by perfusion technique. In kind it is tissue-based. The gist of the method: as §1
Data set [3] is described as follows: Stability in aqueous buffer at pH 7.4. Type of data set: physicochemical. Summed up:
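Chemical hydrolysis in 0.16 M phosphate buffer pH 7.4 (ionic strength 0.5) at 37 °C in a thermostatted water bath. Disappearance followed by HPLC; pseudo-first-order half-life; n=2.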

In data set [4] the test system is Brain. As to the kind of experiment: Drug uptake in rat brain at 64 uM in presence of 2-aminobicyclo(2,2,1)heptane-2-carboxylic acid by perfusion technique. Particulars: in vivo. In kind it is ADME, tissue-based. The gist of the method:
(§2)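 Rat brain perfused in situ for 60 s at 37 °C with 64 µM prodrug, alone or with 2 mM BCH added to the medium. Vasculature washed 30 s with cold prodrug-free medium. Brain uptake in pmol/mg/min quantified by HPLC after extraction; n=3; two-tailed independent t test.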

For data set [5], the system named is Brain. Nature of the data set: Drug uptake in rat brain at 64 uM by perfusion technique. In kind it is ADME, tissue-based. The following applies: in vivo. The gist of the method:
as §2

A short description of data set [6]: Stability in rat brain assessed as half life of hydrolysis. Type of data set: ADME, tissue-based. The gist of the method:
(§3)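 Enzymatic hydrolysis at 37 °C in rat serum diluted to 80%, brain homogenate diluted to 20%, or liver homogenate diluted to 50% (v/v) with 0.16 M phosphate buffer pH 7.4. Aliquots taken into acetonitrile to precipitate protein, then analysed by HPLC. Pseudo-first-order half-lives; n=3.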

Data set [7] is described as follows: Stability in rat liver assessed as half life of hydrolysis. In kind it is ADME, tissue-based. The gist of the method: as §3
A short description of data set [8]: Stability in rat serum assessed as half life of hydrolysis. Type of data set: ADME, cell-free. Summed up: as §3
In data set [9] the test system is Brain. Nature of the data set: (§4) Drug uptake in rat brain after 60 secs perfusion. In kind it is ADME, tissue-based. Particulars: in vivo, 1 min. The gist of the method: (§5)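 In situ rat brain perfusion, 60 s at 37 °C, with seven prodrug concentrations from 0 to 138 µM in bicarbonate-buffered saline pH 7.4. Vasculature then washed 30 s with cold (5 °C) prodrug-free medium. Brain hemisphere homogenised, acidified, ethyl acetate-extracted and analysed by HPLC. Km and Vmax from nonlinear Michaelis–Menten fit; mean ± SD, n=3.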

A short description of data set [10]: as §4. Type of data set: ADME, tissue-based. Particulars: brain, other: perfusion. Summed up: as §5

As usually defined, the inhibition is the drop in the measured response relative to a control, in per cent. As usually defined, the half-life is how long it takes for the measured level to halve. A word on the Vmax: it is the top rate of the reaction or transport when substrate is in excess. As a reminder, the Km is the substrate concentration at which the rate is half of its maximum.

Chain of Large neutral amino acids transporter small subunit 1 (Rattus norvegicus) (Q63016 whole entry, looked up, the tested form may be a part): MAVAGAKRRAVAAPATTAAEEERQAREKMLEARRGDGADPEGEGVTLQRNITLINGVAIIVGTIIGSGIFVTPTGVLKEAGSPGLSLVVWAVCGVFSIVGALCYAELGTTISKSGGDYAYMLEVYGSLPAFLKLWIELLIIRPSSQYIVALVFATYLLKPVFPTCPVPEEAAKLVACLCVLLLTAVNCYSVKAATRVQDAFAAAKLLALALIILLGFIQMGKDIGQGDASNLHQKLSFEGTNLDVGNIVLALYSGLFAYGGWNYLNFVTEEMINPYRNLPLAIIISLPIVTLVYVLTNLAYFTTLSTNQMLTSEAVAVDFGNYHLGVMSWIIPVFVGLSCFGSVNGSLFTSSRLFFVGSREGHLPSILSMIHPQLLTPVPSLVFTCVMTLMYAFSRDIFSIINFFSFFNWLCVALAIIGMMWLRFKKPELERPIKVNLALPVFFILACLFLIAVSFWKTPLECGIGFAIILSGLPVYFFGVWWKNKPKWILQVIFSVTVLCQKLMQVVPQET

For `CC(C)CC(NC(=O)C(C)c1cccc(C(=O)c2ccccc2)c1)C(=O)O` (stereo not drawn), the Activity in [1] was 0.0266 mL/s/g.
Still for that read-out and setting: next, `CC(C(=O)NC(Cc1ccccc1)C(=O)O)c1cccc(C(=O)c2ccccc2)c1` (stereo not drawn): 0.0191 mL/s/g.
The compound `CC(C(=O)Oc1ccc(C[C@H](N)C(=O)O)cc1)c1cccc(C(=O)c2ccccc2)c1.Cl` (stereo partly drawn) returned an inhibition in data set [2] of 98.5%. Also, the half-life in [3] is 1350 min; in [6], 4.4 min; in data set [7] it was 2.8 min; in data set [8], 10.2 min. Also, the Drug uptake in the data set with Brain [4] came out at 0.362 pmol/min/mg; with Brain [5] it was 0.846 pmol/min/mg. Moreover, in the data set with Brain [9], the Vmax was found to be 1.41 pmol/min/mg. Besides, the Km at 1 min in [10] worked out at 22.5 µM.
In data set [1], `CC(C)C[C@H](N)C(=O)OCCOC(=O)C(C)c1cccc(C(=O)c2ccccc2)c1` (stereo partly drawn) had an Activity of 0.0212 mL/s/g.
The same measure, in the same setting: next, `CC(C(=O)OCCOC(=O)[C@@H](N)Cc1ccccc1)c1cccc(C(=O)c2ccccc2)c1` (stereo partly drawn): 0.0282 mL/s/g.
